Screening data deposited in PubChem by several laboratories.
HSF1 inhib – HSF1 inhibition; NIH3T3-HGL HSE-luciferase, MG132-induced, luminescence 8 h; hits give low values; activity change, negative = inhibition, % at 7.5 µM (by protocol); 300,000 compounds, 0.77% hits; AID 2098;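 active means more than half of replicate wells show activity change below -50%, luminescence cut by over half; inconclusive means some wells, but at most half, below -50%; inactive means no replicate well below -50%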;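 further: luciferase reports HSF-1 transcriptional activity via heat shock element; 0% = median of DMSO wells and -100% = zero luminescence signal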
697 NFkB inh – inhibitors of the PMA/ionomycin-induced NF-kB reporter in 697 B cells | inhibition, % at 4 µM | AID 435022 | 330,000 compounds, 0.33% hits | 697 B-cell NF-kB luciferase reporter, 16 h; in the data active means inhibition above about 35%
HSF-1 act – increases HSF-1 driven luciferase reporter signal | NIH3T3-HGL HSF-1 luciferase reporter, MG132, 8 h; 100% = twice DMSO control signal | activation, % at 9 µM | 300,000 compounds, 1.7% hits | AID 504408;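 active means mean replicate activation of at least 50% with a set share of replicates each reaching 50%; inconclusive means only one of those two conditions met; inactive means mean below 50% and too few replicates reaching it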;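 further: 0% = median of the neutral control wells and 100% = twice that signal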
GPR7 antag – human neuropeptides B/W receptor 1 antagonism. inhibition, % at 4.4 µM. AID 1861. 290,000 compounds, 1.1% hits. GPR7-expressing cells, fluorescence antagonist assay; in the data active means inhibition above about 16%, passing the limit was not always enough;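 further: cells stimulated with the agonist NPW; 0% = agonist with vehicle and 100% = vehicle without agonist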
Target sequence (P48145 whole entry, looked up): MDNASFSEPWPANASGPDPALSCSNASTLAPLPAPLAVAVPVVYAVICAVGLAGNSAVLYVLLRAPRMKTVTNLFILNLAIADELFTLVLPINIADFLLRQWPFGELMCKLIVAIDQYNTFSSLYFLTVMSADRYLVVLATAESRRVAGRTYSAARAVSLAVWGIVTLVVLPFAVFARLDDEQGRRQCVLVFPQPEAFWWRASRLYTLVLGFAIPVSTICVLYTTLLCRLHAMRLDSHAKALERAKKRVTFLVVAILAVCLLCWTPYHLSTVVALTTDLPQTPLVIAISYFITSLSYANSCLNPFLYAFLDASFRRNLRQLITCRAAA
Jurkat NFkB inh – inhibitors of the PMA/ionomycin-induced NF-kB reporter in Jurkat cells | AID 435003 | PMA/ionomycin-induced NF-kB luciferase reporter, luminescence | 330,000 compounds, 0.53% hits | inhibition, % at 4 µM; in the data active means inhibition above about 50%
T cruzi repl – blocks replication of Trypanosoma cruzi; T. cruzi beta-gal in NIH3T3, luminescence, 90 h; inhibition, % (test concentration not listed); 300,000 compounds, 1.4% hits; AID 1885;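 active means mean inhibition across valid replicates above about 55%, limit read from the data; inconclusive means mean below that limit but half or more replicates reach it; inactive means mean below it, under half of replicates reach it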;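 further: signal also drops with host cell toxicity which is not excluded here; 0% = plate median of DMSO wells and 100% = zero luminescence signal; higher percent means less beta-gal luminescence so fewer parasites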
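Incubation – ≥90 h infection period, 3 h prior cell attachment · System – NIH/3T3 fibroblasts plus reporter T. cruzi · Doses – compound pinned at 50 nL/well, DMSO · Read-out basis – percent inhibition of parasite-derived β-gal signal · Signal – luminescent β-galactosidase signal after 60 min lysis · Also added – 5000 T. cruzi trypomastigotes/well · Medium – Low-serum DMEM with 2% FBS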
Starred values were filed as active, the others as inactive. This is a sample that favours compounds with a hit; in the whole collection about 4.8% have one here.

Screening Cc1ccc(C(=O)NCCNc2ccc(Cl)cc2[N+](=O)[O-])o1 returned HSF1 inhib 4, 697 NFkB inh 19, HSF-1 act 10, GPR7 antag -5, Jurkat NFkB inh 5 and T cruzi repl 2.
Screening O=c1c2ccccc2nnn1CSc1ccc2c(c1)OCCO2 returned HSF1 inhib 49, 697 NFkB inh -129, HSF-1 act 76*, GPR7 antag -6, Jurkat NFkB inh -92 and T cruzi repl -8.
For C[C@@H]1C(NC(=O)c2ccccc2)CC2CC1C2(C)C (stereo not given in full) the results were HSF1 inhib 21, 697 NFkB inh 8, HSF-1 act 73*, GPR7 antag 9, Jurkat NFkB inh 3 and T cruzi repl 22.
CN(CCc1ccccc1)C(=O)c1cc(COc2cccc(C(F)(F)F)c2)on1 was read as HSF1 inhib 107, 697 NFkB inh -12, HSF-1 act 186*, GPR7 antag 10, Jurkat NFkB inh -13 and T cruzi repl 27.
For Cc1cc(C)c2[nH]c(=O)c(CN(Cc3ccc4c(c3)OCO4)Cc3nnnn3C3CCCC3)cc2c1 the results were HSF1 inhib 26, 697 NFkB inh -20, HSF-1 act inconclusive, GPR7 antag -7, Jurkat NFkB inh -9 and T cruzi repl 71*.
Screening CC(CS(=O)(=O)c1ccc2c(c1)NC(=O)CS2)C(=O)NCc1ccccc1Cl (stereo not given) returned HSF1 inhib 6, 697 NFkB inh -4, HSF-1 act 11, GPR7 antag 9, Jurkat NFkB inh -28 and T cruzi repl 13.
For CC(C)c1ccc2c(c1)C1(NN=C(c3ccccc3)S1)C(=O)N2 (stereo not given) the results were HSF1 inhib -2, 697 NFkB inh -60, HSF-1 act -10, GPR7 antag -8, Jurkat NFkB inh -50 and T cruzi repl 66*.
`CCOc1ccccc1C(=O)NCC(=O)NNC(=O)CN(C)S(=O)(=O)c1ccc(Cl)cc1` gave HSF1 inhib 2, 697 NFkB inh -1, HSF-1 act -21, Jurkat NFkB inh 11 and T cruzi repl -2.
For Cc1ccc2nc(SCC(=O)NCc3ccc(F)cc3)[nH]c2c1 the results were HSF1 inhib 20, 697 NFkB inh -10, HSF-1 act 65*, GPR7 antag 2, Jurkat NFkB inh -9 and T cruzi repl -5.
O=C(Nc1c(S(=O)(=O)c2ccc(Cl)cc2)csc1Br)c1ccccc1Cl was read as HSF1 inhib 8, 697 NFkB inh -3, HSF-1 act 54*, GPR7 antag -1, Jurkat NFkB inh -3 and T cruzi repl 1.
Cc1cc(N2CCN(c3ccc(F)cc3)CC2)nc2cc(O)ccc12 was read as HSF1 inhib -55*, 697 NFkB inh -12, HSF-1 act -64, GPR7 antag 4, Jurkat NFkB inh 13 and T cruzi repl -1.
Screening Cc1cc2cc(CCNC(=O)C(=O)c3c[nH]c4ccccc34)c(=O)[nH]c2cc1C returned HSF1 inhib -63*, 697 NFkB inh 25, HSF-1 act -65, GPR7 antag 4, Jurkat NFkB inh -4 and T cruzi repl -18.
For COCC(C)n1c(SCc2ccc(OC)c(F)c2)nc2ccccc2c1=O (stereo not given) the results were HSF1 inhib -1, HSF-1 act 22, GPR7 antag -6 and T cruzi repl 59*.
`CC1CCCN(CCCOc2ccc(Br)cc2Cl)C1` (stereo not given) gave HSF1 inhib -34, 697 NFkB inh -15, HSF-1 act -37, GPR7 antag 2, Jurkat NFkB inh -7 and T cruzi repl 42.
`Cc1ccc(/C=N/NC(=O)c2ccncc2)s1` gave HSF1 inhib -8, 697 NFkB inh -8, HSF-1 act 0, GPR7 antag -20, Jurkat NFkB inh -4 and T cruzi repl -8.
`CCN(CC)S(=O)(=O)c1ccc(N2CCOCC2)c(NC(=O)CC23CC4CC(CC(Br)(C4)C2)C3)c1` gave HSF1 inhib 1, 697 NFkB inh 17, HSF-1 act 14, GPR7 antag -6, Jurkat NFkB inh -4 and T cruzi repl 14.
For COC(=O)CNc1c(-c2ccccn2)nc2ccc(Br)cn12 the results were HSF1 inhib 28, 697 NFkB inh -114, HSF-1 act 64*, GPR7 antag 1, Jurkat NFkB inh -88 and T cruzi repl -5.
`COc1ccc(NC(=O)c2cc(-c3cc(C)c(C)cc3O)n[nH]2)c(OC)c1` gave HSF1 inhib 11, 697 NFkB inh 9, HSF-1 act 6, GPR7 antag -10, Jurkat NFkB inh 6 and T cruzi repl -21.
For COc1ccc(N(CC(=O)NC(C)(C)C)C(=O)CCC(=O)Nc2nccs2)c(OC)c1 the results were HSF1 inhib 1, 697 NFkB inh -12, HSF-1 act 1, GPR7 antag 13, Jurkat NFkB inh -13 and T cruzi repl 8.
`CCOC(=O)/C=C1\NC(C)(C)Cc2cc(OC)c(OC)cc21` gave HSF1 inhib -4, 697 NFkB inh 9, HSF-1 act -3, GPR7 antag 12, Jurkat NFkB inh 8 and T cruzi repl 0.
`O=C(CCNC(=O)c1ccc([N+](=O)[O-])cc1)Nc1ccc(S(=O)(=O)N2CCOCC2)cc1` gave HSF1 inhib 4, 697 NFkB inh 16, HSF-1 act -1, Jurkat NFkB inh 12 and T cruzi repl -1.
For COc1ccc(N(Cc2ccccc2)C(=O)CSc2nnc(Cn3nnc4ccccc43)o2)cc1 the results were HSF1 inhib 21, 697 NFkB inh 4, HSF-1 act 12, GPR7 antag -2, Jurkat NFkB inh 14 and T cruzi repl 20.
Screening CN1CCN(c2ccc([N+](=O)[O-])cc2C(=O)N2CCOCC2)CC1 returned HSF1 inhib -4, 697 NFkB inh -4, HSF-1 act 2, GPR7 antag 12, Jurkat NFkB inh -9 and T cruzi repl 11.
For CC(=O)c1cccc(NC(=S)NC(=O)Cc2ccccc2)c1 the results were HSF1 inhib 8, 697 NFkB inh -18, HSF-1 act 9, GPR7 antag 0, Jurkat NFkB inh 0 and T cruzi repl 2.
`COc1ccc(N=Cc2c(O)ccc3ccccc23)cc1` gave HSF1 inhib -58*, 697 NFkB inh 17, HSF-1 act -65, GPR7 antag 5, Jurkat NFkB inh -1 and T cruzi repl -1.
Screening COc1cccc(CN2CC(C(=O)NC3CCC(O)CC3)CCC2=O)c1 (stereo not given) returned HSF1 inhib -5, 697 NFkB inh -5, HSF-1 act 0, GPR7 antag -4, Jurkat NFkB inh -13 and T cruzi repl -2.
`CC1(C)C2CCC1(CS(=O)(=O)Nc1ccc(S(=O)(=O)N3CCCC3)cc1)C(=O)C2` (stereo not given) gave HSF1 inhib 2, 697 NFkB inh 14, HSF-1 act 0, GPR7 antag 19*, Jurkat NFkB inh -3 and T cruzi repl -3.
